# Experimental data taken from PMC2818757 (Peptides, 2009).
# Ends that are not written are not given here.
# Experiments:
# NCI-N417 cells = assay: Phospholipase C / [3H]IP stimulation in SCLC cells NCI-N417; format: cell-based, human; conditions: 0.1 uM peptide alone, 37C, 60 min, mean ± SEM, at least 4 experiments
# Summary of the method: (§1)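 SCLC suspension cells (1 × 10^6 cells/ml) were labelled 24 h at 37C with myo-[2-3H]inositol in RPMI with 2% FBS. Cells were washed, held 10 min in PBS pH 7.0 with 20 mM LiCl, then resuspended in HEPES pH 7.4 buffer with LiCl, EGTA, glucose and BSA. Peptide exposure was 60 min at 37C, stopped with ice-cold HCl/methanol. Total [3H]IP was eluted from anion-exchange resin and counted by scintillation; values are expressed as experimental/control.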
# NCI-H69 cells = assay: Phospholipase C / [3H]IP stimulation in SCLC cells NCI-H69; format: cell-based, human; conditions: 0.1 uM peptide alone, 37C, 60 min, mean ± SEM, at least 4 experiments
# NCI-H209 cells = assay: Phospholipase C / [3H]IP stimulation in SCLC cells NCI-H209; format: cell-based, human; conditions: 0.1 uM peptide alone, 37C, 60 min, mean ± SEM, at least 4 experiments
# NCI-N592 cells = assay: Phospholipase C / [3H]IP stimulation in SCLC cells NCI-N592; format: cell-based, human; conditions: 0.1 uM peptide alone, 37C, 60 min, mean ± SEM, at least 4 experiments
# Summary of the method: as §1
# Antiserum 8684 = assay: GRP18-27gly #8684 RIA cross-reactivity; format: binding, rabbit; conditions: 125I-labeled GRP-gly tracer; GRP18-27gly standard
Molecule,"Phospholipase C activity, Experimental/control (NCI-N417 cells)","Phospholipase C activity, Experimental/control (NCI-H69 cells)","Phospholipase C activity, Experimental/control (NCI-H209 cells)","Phospholipase C activity, Experimental/control (NCI-N592 cells)",cross-reactivity with antiserum 8684 (Antiserum 8684)
"CSCC[C@H](NC(=O)[C@H](CC(C)C)NC(=O)[C@H](Cc1c[nH]cn1)NC(=O)CNC(=O)[C@@H](NC(=O)[C@H](C)NC(=O)[C@H](Cc1c[nH]c2ccccc12)NC(=O)[C@H](Cc1c[nH]cn1)NC(=O)[C@H](CC(N)=O)NC(=O)CNC(=O)[C@H](CCCNC(=N)N)NC(=O)[C@@H]1CCCN1C(=O)[C@H](Cc1ccc(O)cc1)NC(=O)[C@H](CCSC)NC(=O)[C@H](CCCCN)NC(=O)[C@@H](NC(=O)[C@H](CC(C)C)NC(=O)[C@@H](NC(=O)[C@@H](NC(=O)CNC(=O)CNC(=O)CNC(=O)[C@H](C)NC(=O)[C@@H]1CCCN1C(=O)[C@H](CC(C)C)NC(=O)[C@@H]1CCCN1C(=O)[C@@H](N)C(C)C)[C@@H](C)O)C(C)C)[C@@H](C)O)C(C)C)C(N)=O [GRP, gastrin releasing peptide]",1.03±0.01,1.23±0.07,1.11±0.04,1.03±0.04,–
"GRP1-27: amidated form of gastrin releasing peptide 1-27 (VPLPAGGGTVLTKMYPRGNHWAVGHLM-NH2; UniProt P07492 24-50, looked up)",–,–,–,–,60%
GRP18-27: amidated GRP18-27; differs from bombesin by a Gln to His substitution at position 20,–,–,–,–,60%
"[D-Phe^6, β-Ala^11, Phe^13, Nle^14] Bn(6-14)",3.14±0.34,1.31±0.04,1.17±0.03,1.05±0.04,–
bombesin,–,–,–,–,less than 1%
